We go through two molecules from ChEMBL document CHEMBL1157626, “A concise synthesis of 1,4-dihydro-[1,4]diazepine-5,7-dione, a novel 7-TM receptor ligand core structure with melanocortin receptor agonist activity” (Bioorg Med Chem, 2010).

Calls of active or inactive are those of the source. No cut-off for these calls is given here.

Series [1] deals with T1, Melanocortin receptor 4 (Homo sapiens, UniProt P32245). Nature of the series: Agonist activity at human MC4R expressed in CHO cells after 4 hrs by luciferase reporter gene assay relative to alpha-melanocyte stimulating hormone. The class given is functional, cell-based. The procedure, abridged:
(§1)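 CHO-6xCRE-luc+ cells expressing the human receptor, plated at 4000 cells/well in DMEM/F12 with 10% FBS 48 h before assay. Switched to serum-free medium 16 h before compound addition, then incubated 4 h at 37 °C. Luciferase read after 10 min dark adaptation. Activity expressed as % of fold stimulation by 1 × 10^-7 M NDP-aMSH (duplicate control wells).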
In general terms: Reporter assays use an easily measured gene product as a stand-in for the process of interest.

Series [2] in a line: Cmax in Sprague-Dawley rat at 10 mg/kg, po. Format: ADME, organism-based. Also on record: dose 10 mg/kg, route oral. To be noted: in vivo. In a few lines:
(§2)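 Single oral dose to Sprague Dawley rats, given as a suspension in 50% PEG/25% EtOH/25% H2O. Plasma samples collected over time to build the pharmacokinetic profile.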

For series [3], the system named is Rattus norvegicus. Nature of the series: Anorexigenic activity in lean Sprague-Dawley rat assessed as suppression of peptide YY-induced food intake during day light cycle period at 5 mg/kg, po administered 30 mins before peptide YY challenge. Format: functional, organism-based. Also on record: dose 5 mg/kg. In a few lines: (§3)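 Sated lean Sprague-Dawley rats with third-ventricle cannulae dosed by oral gavage at 10:30 AM. Vehicle was 50% PEG500/25% EtOH/25% water. 0.23 nmol PYY given ICV in sterile saline at 11:00 AM. Intake logged every half hour through the light period and the dark cycle (6 PM–6 AM). N = 5/group.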

Series [4] is described as follows: AUC (0 to infinity) in Sprague-Dawley rat at 10 mg/kg, po. Format: ADME, organism-based. Also on record: dose 10 mg/kg, route oral, time infinity. To be noted: plasma. The procedure, abridged:
as §2

The test system of series [5] is Rattus norvegicus. The experiment in a line: Anorexigenic activity in lean Sprague-Dawley rat assessed as suppression of peptide YY-induced food intake during day light cycle period at 25 mg/kg, po administered 30 mins before peptide YY challenge. The class given is functional, organism-based. Also on record: dose 25 mg/kg. The procedure, abridged: as §3
The test system of series [6] is Rattus norvegicus. The experiment in a line: Anorexigenic activity in lean Sprague-Dawley rat assessed as suppression of nocturnal food intake during dark cycle period at 25 mg/kg, po administered prior to onset of nocturnal cycle. Format: functional.
Series [7] in a line: Oral bioavailability in Sprague-Dawley rat at 10 mg/kg. To be noted: in vivo. The class given is ADME, organism-based. The procedure, abridged: as §2
The nature of series [8]: Half life in Sprague-Dawley rat at 10 mg/kg, po. Format: ADME, organism-based. Also on record: dose 10 mg/kg, route oral. To be noted: in vivo. The procedure, abridged: as §2
Series [9] has as its target T1, Melanocortin receptor 4. Nature of the series: Agonist activity at human MC4R expressed in CHO cells after 4 hrs by luciferase reporter gene assay. The class given is functional, cell-based. To be noted: read-out: pEC50 (converted). In a few lines:
as §1

Series [10] has as its target T2, Melanocyte-stimulating hormone receptor (Homo sapiens, UniProt Q01726). Nature of the series: Agonist activity at human MC1R expressed in CHO cells after 4 hrs by luciferase reporter gene assay. To be noted: read-out: pEC50 (converted). Format: functional, cell-based. In a few lines:
as §1
Target sequence in this assay (Q01726 whole entry): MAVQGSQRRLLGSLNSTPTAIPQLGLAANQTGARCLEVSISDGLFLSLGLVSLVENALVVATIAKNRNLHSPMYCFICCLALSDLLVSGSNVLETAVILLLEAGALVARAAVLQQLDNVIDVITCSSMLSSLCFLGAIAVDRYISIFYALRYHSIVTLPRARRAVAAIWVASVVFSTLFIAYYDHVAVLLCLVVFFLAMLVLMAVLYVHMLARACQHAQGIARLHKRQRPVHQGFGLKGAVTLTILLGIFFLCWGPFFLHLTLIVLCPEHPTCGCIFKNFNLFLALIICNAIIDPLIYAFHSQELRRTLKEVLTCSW

Series [11] concerns Rattus norvegicus. The experiment in a line: Anorexigenic activity in lean Sprague-Dawley rat assessed as suppression of peptide YY-induced nocturnal food intake during dark cycle period at 25 mg/kg, po administered 30 mins before peptide YY challenge. Format: functional, organism-based. On the set-up: dose 25 mg/kg. The procedure, abridged:
as §3

The target in series [12] is T2, Melanocyte-stimulating hormone receptor. The experiment in a line: Agonist activity at human MC1R expressed in CHO cells after 4 hrs by luciferase reporter gene assay relative to alpha-melanocyte stimulating hormone. Format: functional, cell-based. On the set-up: concentration or dose not given beside the values. The procedure, abridged: as §1
Target sequence in this assay (Q01726 whole entry, looked up): as the sequence (Q01726 whole entry) above
The nature of series [13]: Tmax in Sprague-Dawley rat at 10 mg/kg, po. Also on record: dose 10 mg/kg, route oral. To be noted: in vivo. The class given is ADME, organism-based. In a few lines: as §2
The test system of series [14] is Rattus norvegicus. Nature of the series: Anorexigenic activity in lean Sprague-Dawley rat assessed as suppression of peptide YY-induced food intake at 100 pmol, icv administered 15 mins before peptide YY challenge measured for 3 hrs. The class given is functional, organism-based. In a few lines:
(§4)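 Lean Sprague-Dawley rats (~400 g) with third-ventricle cannulae. Saline or 1 nmol SHU9119 given ICV 30 min before vehicle (2% DMSO/saline) or test compound ICV. 0.23 nmol PYY given ICV 15 min later. Powdered chow intake logged every half hour for 3 h. N = 7–8 per group.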

In series [15] the test system is Rattus norvegicus. Nature of the series: Anorexigenic activity in lean Sprague-Dawley rat assessed as suppression of peptide YY-induced food intake at 100 pmol, icv administered 15 mins before peptide YY challenge measured for 3 hrs in presence of MC4R antagonist SHU9119. Format: functional, organism-based. The procedure, abridged:
as §4

T1 sequence (P32245 whole entry): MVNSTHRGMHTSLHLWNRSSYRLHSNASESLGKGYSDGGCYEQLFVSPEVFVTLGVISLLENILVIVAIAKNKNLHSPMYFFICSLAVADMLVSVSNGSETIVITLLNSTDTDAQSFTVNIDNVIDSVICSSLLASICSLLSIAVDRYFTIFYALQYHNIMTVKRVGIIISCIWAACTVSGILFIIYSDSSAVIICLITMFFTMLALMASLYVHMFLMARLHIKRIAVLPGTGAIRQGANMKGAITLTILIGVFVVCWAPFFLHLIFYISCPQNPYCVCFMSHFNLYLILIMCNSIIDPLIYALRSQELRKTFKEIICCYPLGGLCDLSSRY

What is called Cmax is the maximum level reached in the sampled fluid or tissue. The AUC(0-inf) is the area under the concentration-time curve extrapolated to infinity. The term inhibition in vivo denotes the relative decrease from the control value, in per cent. One may read the bioavailability as the share of a dose that reaches the circulation, judged against a reference dose that is usually intravenous. For orientation: half-life means the time in which the quantity being followed falls by half. What is called Tmax is the time from dosing to the highest level. Regarding `COc1ccc(N(C(=O)CN2C=CN(c3ccccc3)C(=O)[C@H](Cc3n[nH]c4ccccc34)C2=O)C(C)C)cc1`, the figures for the Activity in [1] and in series [12] were 53 and 82%, respectively. The molecule further gave a Cmax in series [2] of 123 ng/mL. Further, the inhibition result in series [3], in series [5] and in series [11] was “Active” throughout. For the same molecule, the AUC(0-inf) in series [4] was found to be 260 ng·h/mL. The inhibition in vivo at 25 mg/kg in [6] came out at 20%. This molecule returned a bioavailability in series [7] of 6.2%. The half-life in series [8] is 1.5 h. For the same molecule, the EC50 was 339 nM in series [9] and 15.8 nM in series [10]. Besides, the Tmax in [13] turned out to be 0.67 h.
For `COc1ccc(N(C(=O)CN2C=CN(c3ccccc3)C(=O)C(Cc3n[nH]c4ccccc34)C2=O)C(C)C)cc1` (racemic), the figures for the Activity in [1] and in series [12] were 45 and 68%, respectively. Further, the inhibition entry in series [14] was “Active”. Further, the inhibition result in series [15] was “inactive”. In addition, the EC50 in series [9] is 708 nM.
